Source: PubChem (several laboratories)
Shown are actives, neighbours in structure and some others; about 3% of the full set was active somewhere.
AI-2 QS modul = Vibrio harveyi AI-2 quorum sensing modulation; Vibrio harveyi JMH597 AI-2 luminescence/OD600 ratio, 9 h; active compounds read low; strain lacks LuxN and CqsS sensors; 0 = neutral-control median; activity change, % at 7.5 µM; 300,000 tested, 0.4% active; in the data active = activity change below about -75%, passing the limit was not always enough;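 note: luminescence divided by OD600 gain over 9 h not by final OD600 alone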
CendR NRP1 mod = NRP-1/CendR interaction modulation. FAM-RPARPAR peptide binding to NRP-1, fluorescence polarization. O14786. 360,000 tested, 0.85% active. inhibition, % at 25 µM;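 active = inhibition or corrected inhibition above about 18%, plus a signal ratio from 0.5 to 1.5, limit read from the data, passing the limit was not always enough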
Target sequence (O14786 whole entry, looked up): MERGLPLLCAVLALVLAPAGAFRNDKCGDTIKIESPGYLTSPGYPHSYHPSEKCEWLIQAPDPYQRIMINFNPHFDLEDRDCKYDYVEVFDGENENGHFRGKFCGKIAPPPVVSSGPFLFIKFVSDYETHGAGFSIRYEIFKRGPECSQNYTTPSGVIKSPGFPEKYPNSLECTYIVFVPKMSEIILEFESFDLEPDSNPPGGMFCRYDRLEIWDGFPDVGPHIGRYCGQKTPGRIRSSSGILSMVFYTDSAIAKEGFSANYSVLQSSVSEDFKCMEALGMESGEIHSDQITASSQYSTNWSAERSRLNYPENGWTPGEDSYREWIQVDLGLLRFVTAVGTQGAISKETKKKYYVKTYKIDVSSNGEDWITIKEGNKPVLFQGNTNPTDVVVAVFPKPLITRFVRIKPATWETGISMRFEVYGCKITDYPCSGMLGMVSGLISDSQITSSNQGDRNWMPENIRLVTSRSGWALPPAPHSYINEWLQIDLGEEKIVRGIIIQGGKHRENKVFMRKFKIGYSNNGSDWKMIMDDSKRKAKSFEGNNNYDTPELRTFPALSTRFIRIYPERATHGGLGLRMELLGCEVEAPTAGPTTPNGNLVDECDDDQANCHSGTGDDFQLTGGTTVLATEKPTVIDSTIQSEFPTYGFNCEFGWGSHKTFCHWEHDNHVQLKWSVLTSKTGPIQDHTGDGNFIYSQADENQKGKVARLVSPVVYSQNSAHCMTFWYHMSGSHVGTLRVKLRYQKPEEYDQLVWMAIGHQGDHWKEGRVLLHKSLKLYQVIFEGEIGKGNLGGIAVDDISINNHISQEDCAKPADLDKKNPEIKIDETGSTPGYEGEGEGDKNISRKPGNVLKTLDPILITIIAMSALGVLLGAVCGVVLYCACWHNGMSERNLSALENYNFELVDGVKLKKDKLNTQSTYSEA
T cruzi inh = blocks replication of Trypanosoma cruzi | 300,000 tested, 1.4% active | inhibition, % (no concentration beside the values) | T. cruzi beta-gal in NIH3T3, luminescence, 90 h | AID 1885;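 active = mean inhibition across valid replicates above about 55%, limit read from the data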;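 note: signal also drops with host cell toxicity which is not excluded here; 0% = plate median of DMSO wells and 100% = zero luminescence signal; higher percent means less beta-gal luminescence so fewer parasites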
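Assay system: NIH/3T3 host cells with β-galactosidase reporter T. cruzi; input: 5,000 host fibroblasts per well; compound: single 50 nL compound addition per well in DMSO; timing: ≥90 h infection period, 3 h prior cell attachment; measured by: GalScreen β-gal luminescence, detergent lysis, 60 min; evaluation: percent inhibition of parasite-derived β-gal signal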
V-ATPase pHluor = alters yeast V-ATPase proton transport. 350,000 tested, 0.37% active. response, % at 10 µM. S. cerevisiae, pHLuorin cytosolic pH fluorescence. AID 504577; in the data active = response mostly above about 7.3%, no sharp cut-off; inactive = mostly below about 5.4%; note: actives read high
HIF act = HIF pathway transcriptional activation; U2OS HRE-luciferase reporter, luminescence; normalized: DMSO 0%, desferrioxamine 100%; activation, % at 7.5 µM (by protocol); 300,000 tested, 0.32% active;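 active = mean activation of at least 10% of the iron chelator positive control signal, with at least half of replicates also reaching 10%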
CR mimetic SO = caloric restriction mimetics inhibiting age-related superoxide in yeast. superoxide response (% of plate mean), % at 10 µM. 330,000 tested, 0.18% active. S. cerevisiae aged cells, superoxide DHE fluorescence; active compounds read low;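 active = superoxide response under a set limit, about three screen SD below normal, cut at about 65% in these data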;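 note: yeast aged for seven days with compound at 30 °C before DHE staining; 100% = average MFI of all compound-treated wells on the plate with controls excluded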
* hit, by the source's call; i = inactive; x = not tested or not shown.

SMILES	AI-2 QS modul	CendR NRP1 mod	T cruzi inh	V-ATPase pHluor	HIF act	CR mimetic SO
Clc1ccc(OCc2cc(-c3ccccc3)no2)c(Cl)c1	26	-8	6	6	0	91
CCCCCn1c(=NC(=O)c2ccco2)c(C(=O)OCC)cc2c(=O)n3ccccc3nc21	14	-11	24	0	0	99
Cc1ccc(C2C=NN(c3ccccc3)C2=O)cc1 (stereo unspecified)	17	2	1	-1	3	116
CC(C)N(c1ccccc1)c1ccc(NC(=O)CCl)cc1	33	6	80*	-2	-3	103
CC(=O)c1ccc(OC(=O)CN2C(=O)c3ccccc3C2=O)cc1	33	-4	-10	0	0	94
Cc1ccccc1/C=N/Nc1ccnc2cc(Cl)ccc12	17	-2	60*	3	-1	87
CC1CCN(C(=S)NC(=O)c2ccco2)CC1	29	14	-22	2	0	91
Nc1nc(N)c2ncc(C(=O)CCc3ccccc3)nc2n1	67	-26	15	-1	0	107
COC(=O)[C@]12CCCCC=C1N(CCc1ccc(OC)c(OC)c1)C(=O)[C@H](CC(=O)N1CCSCC1)C2	x	-4	x	x	x	x
COc1cccc(C(=O)OC2CCN(C)CC2)c1	10	2	70*	3	0	99
CCn1ccnc1CN(C)Cc1cn(-c2cccc(C)c2)nc1-c1cccc(F)c1	22	-3	55*	-1	0	98
CN1C[C@@H]2C(c3ccc(Cl)nc3)C3(c4cccnc4)CC2(C3)[C@H]1c1ccccc1 (stereo partly specified)	6	10	-10	6	0	93
COc1cc(OC)c(OC)cc1CN1CCCC(C(=O)c2ccccc2SC)C1 (stereo unspecified)	9	0	56*	-2	1	103
Cc1cccc(N2CCN(S(=O)(=O)c3c(C)nc4scc(C)n4c3=O)CC2C)c1 (stereo unspecified)	5	6	2	0	0	106
CCN(CC)CCC(=O)Nc1cccc2c1C(=O)c1ccccc1C2=O	8	98	56*	2	26*	123
CCc1ccccc1NC(=O)CN1CCN(C(=O)CNC(=O)c2ccc(-c3ccccc3)cc2)CC1	x	-5	x	0	x	88
CC12C=CC3(CN(Cc4ccccc4)C(=O)C3C1C(=O)NCc1ccco1)O2 (stereo unspecified)	19	8	-6	17*	0	105
COc1ccc(OC)c(C2=Nn3c(nnc3-c3cc(C)[nH]n3)SC2)c1	32	4	-5	0	58*	101
C[C@H]1CN([C@@H](C)CO)C(=O)c2cc(NC(=O)Nc3cccc4ccccc34)ccc2O[C@@H]1CN(C)Cc1ccc(-c2ccccc2)cc1	x	25*	x	-1	x	88
COC(=O)c1c(NC(=O)CN2CCC3(O)CCCCC3C2c2ccc(F)cc2)sc(C)c1C (stereo unspecified)	18	-5	27	-1	0	95
Cc1ccc2c(c1)sc[n+]2Cc1ccccc1	-3	-5	55*	-9	4	83
Cc1cc(-c2nnc(SCC(=O)Nc3ccc(C(F)(F)F)cc3)n2C)no1	10	-4	32	1	0	113
N#Cc1ccc(-c2csc(NNC(=O)c3ccc(Br)cc3)n2)cc1	-2	-4	x	-2	9.7*	102
COC(=O)c1cc(NC(=O)CC2SC(=Nc3ccccc3)N(CCc3c[nH]c4ccccc34)C2=O)cc(C(=O)OC)c1 (stereo unspecified)	43	-6	67*	5	0	104
CC1CC(=O)Nc2cc([N+](=O)[O-])ccc2N1 (stereo unspecified)	16	32*	-8	0	0	93
SMILES	AI-2 QS modul	CendR NRP1 mod	T cruzi inh	V-ATPase pHluor	HIF act	CR mimetic SO
COc1ccccc1N(C)S(=O)(=O)c1ccc(C(=O)N(CC(N)=O)C(C)C)cc1	20	25*	-15	-1	0	96
Cc1ccc(C2(c3noc(CN(C)Cc4cnn(C)c4)n3)CCCC2)cc1	22	34*	4	-1	-1	115
CCC(CC)NC(=O)c1ccc2nc[nH]c2c1	14	29*	-18	-4	0	98
CN1CCN(c2nc(Nc3cccc(C(F)(F)F)c3)nc(N3CCOCC3)n2)CC1	20	-9	58*	7	0	116
COc1ccc2c(c1OC)CN1CCc3cc4c(cc3[C@@H]1[C@@H]2O)OCO4	19	29*	38	0	-3	97
COc1ccccc1Nc1nc(NCc2ccco2)c2ccccc2n1	16	5	50	0	0	99
COc1ccc(C2CC(=O)C(C=NCCCO)=C(O)C2)cc1 (stereo unspecified)	4	12	0	3	2	111
CCCCn1cnc2c(cnn2-c2ccc(F)cc2)c1=O	14	4	0	-5	2	94
O=C(NC1CCN(Cc2ccccc2)CC1)C1CCN(S(=O)(=O)c2cccc3nsnc23)CC1	7	-10	43	-1	-1	103
Cc1[nH]n(-c2ccccc2)c(=O)c1C=Nc1cccc(F)c1	24	3	3	-4	1	86
Cc1cc(N=Nc2c(O)c3ccccc3[nH]c2=O)ccc1N=Nc1ccc(C(=O)N(C)C)cc1	9	23*	9	-2	-22	x
O=C(c1c[nH]c(C(=O)N2CCN(c3ccccc3F)CC2)c1)c1cccc(Cl)c1Cl	7	6	60*	0	-2	x
Cc1ccc(Cl)cc1C1=CC(=O)C[C@H](c2ccc(F)cc2)C1	x	27*	x	0	x	80
CCCCC(c1nnnn1CC1CCCO1)N1CCN(c2nc3ccccc3s2)CC1 (stereo unspecified)	35	18*	x	0	x	x
N=c1n(Cc2ccccc2)c2ccccc2n1CC(O)COc1ccccc1 (stereo unspecified)	23	-2	8	-2	0	96
O=C1CCCc2nc3c(cc21)C(O)Oc1c-3ccc2ccccc12 (stereo unspecified)	0	1	-23	-2	0	120
O=C(N/N=C/c1cc(Cl)ccc1O)c1ccc(Br)cc1	x	-16	x	9	x	102
O=C(NC1CCCCC1)c1ccccc1NC(=S)NC(=O)C1CCC1	15	16	-2	-1	-1	100
CCN1/C(=C/c2cccc[n+]2C)Sc2ccc(OC)cc21	-7	-2	70*	1	1	85
Cc1ccc(C2(C)NC(=O)N(CC(=O)N(C)CC(=O)Nc3cccc(F)c3)C2=O)cc1 (stereo unspecified)	x	6	x	-2	x	97
Cc1cc(C(=O)N2CC=C(c3ccccc3)CC2)c2ccccc2n1	31	0	-8	-3	-15	106
